Data set [1] deals with Mycolicibacterium smegmatis. The data set is described as follows: Inhibition of Mycobacterium smegmatis Mca at 250 uM after 10 mins by HPLC analysis. The method in brief:
(§1)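 Native Mca purified from M. smegmatis by (NH4)2SO4 cut (15–50%), DEAE, hydroxyapatite and size-exclusion HPLC. 8.0 nmol of the bimane substrate MSmB and 8.0 nmol inhibitor (250 µM each) in Na-Hepes pH 7.5 with NaCl, 40 µl final volume, run 10 min at 37 °C. Stopped with acetonitrile/TFA and 60 °C for 10 min. Product read by C-18 HPLC with fluorescence detection (ex 396/em 482 nm).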

In data set [2] the target is T1, 1D-myo-inositol 2-acetamido-2-deoxy-alpha-D-glucopyranoside deacetylase (Mycobacterium tuberculosis) (UniProt P9WJN3).
T1 sequence (whole entry): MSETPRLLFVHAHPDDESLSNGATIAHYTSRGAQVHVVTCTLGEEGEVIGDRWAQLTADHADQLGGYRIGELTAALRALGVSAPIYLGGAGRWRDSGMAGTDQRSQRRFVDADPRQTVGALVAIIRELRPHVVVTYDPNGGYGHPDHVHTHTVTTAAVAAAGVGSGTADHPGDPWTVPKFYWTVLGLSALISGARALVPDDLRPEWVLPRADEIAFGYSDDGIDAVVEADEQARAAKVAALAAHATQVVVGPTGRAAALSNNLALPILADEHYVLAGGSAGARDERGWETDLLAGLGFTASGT
The data set is described as follows: Inhibition of Mycobacterium tuberculosis MshB expressed in Escherichia coli BL21 at 500 uM after 10 mins by HPLC analysis. In short, it runs like this: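 Recombinant MshB (E. coli BL21(DE3) pLysS, purified) assayed with GlcNAc-Ins and inhibitor, each at 500 μM, in 40 μl with 1.0 μmol Na-Hepes pH 7.5, 1.0 μmol NaCl, 3.26 μg MshB; 10 min at 37 °C; stopped with acetonitrile/TFA, 60 °C 10 min; GlcN-Ins measured by C-18 hplc as AccQ-Fluor derivative; percent inhibition.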

Data set [3] relates to Mycolicibacterium smegmatis. In words: Activity at Mycobacterium smegmatis Mca by HPLC analysis. The method in brief:
as §1

For data set [4], the target named is T2, 1D-myo-inositol 2-acetamido-2-deoxy-alpha-D-glucopyranoside deacetylase (Mycobacterium tuberculosis, UniProt P9WJN3).
T2 sequence (P9WJN3 whole entry): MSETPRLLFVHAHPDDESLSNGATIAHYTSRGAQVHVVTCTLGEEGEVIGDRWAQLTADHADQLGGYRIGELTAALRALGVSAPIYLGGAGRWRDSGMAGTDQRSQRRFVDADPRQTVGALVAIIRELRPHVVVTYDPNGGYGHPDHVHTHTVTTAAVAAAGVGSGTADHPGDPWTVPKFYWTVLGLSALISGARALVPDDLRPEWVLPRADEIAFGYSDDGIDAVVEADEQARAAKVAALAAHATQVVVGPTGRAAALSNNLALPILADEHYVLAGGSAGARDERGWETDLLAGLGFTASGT
In words: Inhibition of Mycobacterium tuberculosis MshB expressed in Escherichia coli BL21 after 10 mins by HPLC analysis.

Data set [5] concerns the target T1, 1D-myo-inositol 2-acetamido-2-deoxy-alpha-D-glucopyranoside deacetylase (Mycobacterium tuberculosis). The data set is described as follows: Activity at Mycobacterium tuberculosis MshB expressed in Escherichia coli BL21 at 250 uM assessed per mg of protein by HPLC analysis. The method in brief: (§2)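 Recombinant MshB from E. coli BL21(DE3) pLysS (IPTG 0.4 mM, 18 °C) purified by DEAE, Zn-IMAC and gel filtration. Substrates (GlcNAc glycosides, 250 μM for single-point comparison) incubated with 8.15 μg MshB, 1 μmol NaCl, 1 μmol Hepes pH 7.5 in 40 μl, 10 min, 37 °C; product quantified by C-18 hplc (UV for phenyl aglycons, dansylated for cyclohexyl) against complete-cleavage calibration curves.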

The target is the same in data set [6]. In words: Ratio of Kcat to Km for Mycobacterium tuberculosis MshB. The method in brief:
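GlcNAc-Ins varied 50–2000 μM with 3.26 μg purified recombinant MshB, 1.0 μmol Na-Hepes pH 7.5, 1.0 μmol NaCl in 40 μl, 10 min at 37 °C; GlcN-Ins quantified by hplc as AccQ-Fluor derivative.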

Substrate in data set [7]: CC(=O)N[C@@H]1[C@@H](O)[C@H](O)[C@@H](CO)O[C@@H]1Sc1ccccc1
The data set is described as follows: (§3) Activity at Mycobacterium tuberculosis MshB expressed in Escherichia coli BL21 assessed per mg of protein by HPLC analysis. In short, it runs like this: as §2

Substrate in data set [8]: CC(=O)N[C@H]1[C@@H](O[C@@H]2[C@H](O)[C@H](O)[C@@H](O)[C@H](O)[C@H]2O)O[C@H](CO)[C@@H](O)[C@@H]1O
The data set is described as §3. The method in brief:
as §2

Substrate in data set [9]: CC(=O)N[C@@H]1[C@@H](O)[C@H](O)[C@@H](CO)O[C@@H]1Sc1ccccc1
The data set is described as follows: (§4) Activity at Mycobacterium tuberculosis MshB expressed in Escherichia coli BL21 by HPLC analysis. The method in brief:
as §2

Substrate in data set [10]: CC(=O)N[C@H]1[C@@H](O[C@@H]2[C@H](O)[C@H](O)[C@@H](O)[C@H](O)[C@H]2O)O[C@H](CO)[C@@H](O)[C@@H]1O
Described as §4. The method in brief: as §2

By inhibition is commonly meant how much of the control response was suppressed. Take `CC(=O)N[C@@H]1[C@@H](O)[C@H](O)[C@@H](CO)O[C@H]1SCc1ccccc1`: the inhibition in data set [1] came to 0%; in data set [2], 13.3%.

`CCC[C@H]1[C@@H](OC2CCCCC2)O[C@H](CO)[C@@H](O)[C@@H]1O`: the inhibition was found to be 22% in [1] and 0% in data set [2].

For `OC[C@H]1O[C@H](OC2CCCCC2)[C@H](CC2CO2)[C@@H](O)[C@@H]1O` (stereo partly drawn), the values for the inhibition in data set [1] and in data set [2] were 19.4% and 19.7%, respectively.

A word on the Km: it is the concentration of substrate that gives half-maximal velocity. Consider `CC(=O)N[C@@H](CSSc1ccc2cc(O)ccc2c1)C(=O)NC1[C@@H](OC2[C@H](O)[C@H](O)C(O)[C@@H](O)[C@H]2O)O[C@H](CO)[C@@H](O)[C@@H]1O` (stereo partly drawn), for which the Km in data set [3] amounted to 328 µM.

As for `CS(=O)(=O)N[C@@H]1[C@@H](O)[C@H](O)[C@@H](CO)O[C@@H]1SC1CCCCC1`, the inhibition in data set [1] and in data set [2] was 0% each time.

One may read the Ki as the equilibrium dissociation constant of an inhibitor or competing ligand from its target. A low value points to higher affinity. In [4], `CC1=C(CCCCC(=O)N[C@@H]2[C@@H](O)[C@H](O)[C@@H](CO)O[C@@H]2Sc2ccccc2)C(=O)c2c(O)cccc2C1=O` displayed a Ki of 94 µM. The inhibition in [1] amounted to 23.2%; in [2], 81.4%.

In the case of `CC(O)C[C@H]1[C@@H](OC2CCCCC2)O[C@H](CO)[C@@H](O)[C@@H]1O` (stereo partly drawn), the inhibition in [1] is 20.5%; in data set [2], 11.4%.

With `CC(=O)N[C@@H]1[C@@H](O)[C@H](O)[C@@H](CO)O[C@H]1Sc1ccccc1`, the figures for the inhibition in data set [1] and in data set [2] were 0% and 15.1%, respectively.

`CC(=O)N[C@@H]1[C@@H](O)[C@H](O)[C@@H](CO)O[C@@H]1SC1CCCCC1` yielded an Activity in data set [5] of 6.11 nmol/min/mg.

Regarding `O=C(CCl)N[C@@H]1[C@@H](O)[C@H](O)[C@@H](CO)O[C@@H]1SC1CCCCC1`, the inhibition in [1] turned out to be 0%; in data set [2], 14.9%.

`OC[C@H]1O[C@H](OC2CCCCC2)[C@@H]2CC(O)CO[C@H]2[C@@H]1O` (stereo partly drawn): the results for the inhibition in [1] and in [2] were 35% and 6.6%, respectively.

With `CC(=O)N[C@@H]1[C@@H](O)[C@H](O)[C@@H](CO)O[C@@H]1Sc1ccccc1`, the Ratio in data set [6] turned out to be 69.4 M⁻¹ s⁻¹. The molecule further came in with an Activity in data set [5] of 27 nmol/min/mg.

For `CC(=N)N[C@@H]1[C@@H](O)[C@H](O)[C@@H](CO)O[C@@H]1SC1CCCCC1`, the inhibition in [1] came to 6.8%; in data set [2], 0%.

Consider `O=C(Nc1ccccc1)N[C@@H]1[C@@H](O)[C@H](O)[C@@H](CO)O[C@@H]1SC1CCCCC1`, for which the inhibition in data set [1] is 15%; in data set [2] it was 17%.

Molecule `CC1=C(CCCCCC(=O)N[C@@H]2[C@@H](O)[C@H](O)[C@@H](CO)O[C@@H]2Sc2ccccc2)C(=O)c2c(O)cccc2C1=O` yielded a Ki in data set [4] of 16.8 µM. Further, the inhibition was found to be 44.5% in data set [1] and 94.8% in [2].

Turning to `CC(=O)N[C@H]1[C@@H](OC2CCCCC2)O[C@H](CO)[C@@H](O)[C@@H]1O`, the Activity in [5] stood at 6.07 nmol/min/mg.

For `C=CC[C@H]1[C@@H](OC2CCCCC2)O[C@H](CO)[C@@H](O)[C@@H]1O`, the inhibition in data set [1] is 73.8%; in data set [2], 0%.

On to `N[C@@H]1[C@@H](O)[C@H](O)[C@@H](CO)O[C@@H]1SC1CCCCC1`, for which the results for the inhibition in [1] and in data set [2] were 0% and 16.4%, respectively.

For `CC(=O)C[C@H]1[C@@H](OC2CCCCC2)O[C@H](CO)[C@@H](O)[C@@H]1O`, the inhibition stood at 17.2% in [1] and 6.7% in data set [2].

Consider `CO[C@H]1OCC(S[C@H]2O[C@H](CO)[C@@H](O)[C@H](O)[C@H]2NC(C)=O)C[C@H]1O` (stereo partly drawn), for which the inhibition in data set [1] is 27%; in data set [2] it was 0%.

Take `N[C@@H]1[C@@H](O)[C@H](O)[C@@H](CO)O[C@@H]1Sc1ccccc1`: the inhibition in [1] worked out at 17%; in data set [2], 6.1%.

For `CC(=O)N[C@@H]1[C@@H](O)[C@H](O)[C@@H](CO)O[C@@H]1Sc1ccc([N+](=O)[O-])cc1[N+](=O)[O-]`, the results for the inhibition in data set [1] and in data set [2] were 0% and 29.4%, respectively.

For the molecule `CC(=O)N[C@H]1[C@@H](O[C@@H]2[C@H](O)[C@H](O)[C@@H](O)[C@H](O)[C@H]2O)O[C@H](CO)[C@@H](O)[C@@H]1O`, in data set [6], the Ratio worked out at 690 M⁻¹ s⁻¹. Also, the Activity in data set [5] was 106 nmol/min/mg.

For `CC1=C(CCC(=O)N[C@@H]2[C@@H](O)[C@H](O)[C@@H](CO)O[C@@H]2Sc2ccccc2)C(=O)c2c(O)cccc2C1=O`, the Ki in data set [4] was found to be 167 µM. Further, the inhibition turned out to be 28.8% in data set [1] and 57.4% in data set [2].

With `C=CC[C@H]1[C@H](OC2CCCCC2)O[C@H](CO)[C@@H](O)[C@@H]1O`, the figures for the inhibition in [1] and in data set [2] were 9.3% and 0%, respectively.

Consider `CC1=C(CCCC(=O)N[C@@H]2[C@@H](O)[C@H](O)[C@@H](CO)O[C@@H]2Sc2ccccc2)C(=O)c2c(O)cccc2C1=O`, for which the inhibition in [1] came out at 37.8%; in data set [2], 81.6%.

B1: 1D-myo-inositol 2-acetamido-2-deoxy-alpha-D-glucopyranoside deacetylase (Mycobacterium tuberculosis), P9WJN3 (protein)
chain: MSETPRLLFVHAHPDDESLSNGATIAHYTSRGAQVHVVTCTLGEEGEVIGDRWAQLTADHADQLGGYRIGELTAALRALGVSAPIYLGGAGRWRDSGMAGTDQRSQRRFVDADPRQTVGALVAIIRELRPHVVVTYDPNGGYGHPDHVHTHTVTTAAVAAAGVGSGTADHPGDPWTVPKFYWTVLGLSALISGARALVPDDLRPEWVLPRADEIAFGYSDDGIDAVVEADEQARAAKVAALAAHATQVVVGPTGRAAALSNNLALPILADEHYVLAGGSAGARDERGWETDLLAGLGFTASGT
As a reminder, the Vmax is the rate approached at saturating substrate. One may read the kcat as the number of substrate molecules converted per active site and unit of time at saturation. With B1, the Vmax amounted to 214 nmol/min/mg in data set [7] and 437 nmol/min/mg in data set [8]. For the same molecule, the Km in data set [9] was found to be 1700 µM; in data set [10] it was 348 µM. Besides, the kcat in data set [9] came out at 0.12 s⁻¹; in [10] it was 0.24 s⁻¹.
